# KCNQ1 inh = human KCNQ1 channel inhibition; B-score at 10 µM; hit rate 1.3% among 310,000; P51787; CHO-K1 KCNQ1, FluxOR thallium flux fluorescence; hits give high values;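 active means compounds whose thallium flux B-score, printed positive for inhibition, exceeds three library SD while starting fluorescence stays within three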;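 further: channel opened by potassium depolarization with thallium stimulus after 20 min compound exposure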
# hERG rescue = compounds protecting human hERG from proarrhythmic drug block | CHO-hERG, FluxOR thallium flux, dofetilide IC70 present | Q12809 | AID 1511 | hit rate 0.51% among 310,000 | activation (rescue from dofetilide block), less the hit threshold, % at 10 µM;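 active means activation above the mean of controls blocked by dofetilide plus 5 SD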;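 further: thallium influx through hERG after potassium depolarization seen as dye fluorescence rise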
# KCNK3 block = human KCNK3 channel inhibition, primary screen; O14649; B-score at 10 µM; AID 602410; hit rate 0.84% among 340,000; CHO-KCNK3 thallium flux, FluxOR fluorescence; hits give low values;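 active means B-score under library mean minus 4 SD, starting fluorescence ratio at most library mean plus 5 SD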;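 further: more negative B-score means stronger inhibition of thallium flux through KCNK3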
# KCNK9 block = human KCNK9 channel inhibition; B-score at 10 µM; Q9NPC2; hit rate 1.2% among 310,000; HEK293 KCNK9, FluxOR thallium flux fluorescence; hits give low values;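 active means ratio B-score over 3 SD below the library mean, with starting fluorescence within 5 SD of its mean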;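 further: negative B-score means less thallium flux so channel inhibition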
# Target sequence (Q9NPC2 whole entry, looked up): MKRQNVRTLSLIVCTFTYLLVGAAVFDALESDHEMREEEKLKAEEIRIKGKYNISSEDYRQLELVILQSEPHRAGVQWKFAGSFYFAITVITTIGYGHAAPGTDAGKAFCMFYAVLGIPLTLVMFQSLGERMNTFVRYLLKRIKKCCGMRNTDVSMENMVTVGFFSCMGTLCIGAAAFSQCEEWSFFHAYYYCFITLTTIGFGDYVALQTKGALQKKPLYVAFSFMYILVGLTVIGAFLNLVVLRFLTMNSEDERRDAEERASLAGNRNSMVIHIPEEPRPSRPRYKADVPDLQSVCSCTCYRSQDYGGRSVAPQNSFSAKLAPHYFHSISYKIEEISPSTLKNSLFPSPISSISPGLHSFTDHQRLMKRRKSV
# KCNQ1 act = potentiates or activates the human KCNQ1 potassium channel; P51787; B-score at 10 µM; CHO-K1 KCNQ1, thallium flux FluxOR fluorescence; hits give high values; hit rate 0.35% among 310,000;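 active means fluorescence ratio B-score, a plate-corrected score, at least three library SD, with initial intensity B-score within 5 SD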
#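 Schedule – 37 °C overnight plating, 90-min dark dye load, 20-min compound pretreatment · System – stable KCNQ1 CHO-K1 line · Probe or stimulus – thallium- and potassium-containing depolarizing buffer · Measured by – kinetic FluxOR fluorescence, 10 s baseline plus 110 s post-stimulus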
# The depositor's hits bear a star; i = inactive; . = not tested or not shown. A selection: hits, their analogues and other compounds. The true share with any hit is near 3.1%.
SMILES,KCNQ1 inh,hERG rescue,KCNK3 block,KCNK9 block,KCNQ1 act
O=C(NC(=S)Nc1ccccc1N1CCCC1)c1ccc(-c2cccc([N+](=O)[O-])c2)o1,i,-1.2,i,i,8*
COc1ccc(Br)cc1/C(C)=N/NC1=NCCN1,i,-3.5,i,i,i
O=C(C1CCN(S(=O)(=O)c2cccc3nsnc23)CC1)N1CCc2ccccc21,i,-2.4,i,i,i
N#Cc1ccsc1NC(=O)c1ccc(Cl)c([N+](=O)[O-])c1,7*,-15.0,i,i,i
CN1CCCC1CCNc1ccc2sc3ccccc3c(=O)c2c1 (configuration not stated),i,-25.2,i,-7.5*,i
CC(C)C(C(=O)NC1CCCC1)N(CC1CCCO1)C(=O)CNS(=O)(=O)c1ccc(F)cc1 (configuration not stated),i,-2.5,i,i,i
CC(C)NS(=O)(=O)c1ccc(NC(=O)C(C)Oc2ccc(C(=O)c3ccccc3)cc2)cc1 (configuration not stated),i,-4.4,i,i,12*
COc1ccc(C(=O)NNC(=O)C(=O)Nc2ccc(C)c(Cl)c2)cc1,i,97.4*,i,i,58*
Cc1cc(SCc2ccc(Br)cc2)nc(=O)[nH]1,i,-6.0,i,i,i
Cc1cc(C)c(C(=O)N2CCCC(Nc3ccc(F)cc3)C2)o1 (configuration not stated),i,-11.9,i,i,i
COc1cc([N+](=O)[O-])cc(/C=C2/SC(=S)N(Cc3ccccc3)C2=O)c1O,9*,-10.4,i,i,i
O=C(Nc1ccc(Cl)cc1Cl)NC1CCCC1,i,-12.7,i,i,i
O=C(Nn1c(C2CCCCC2)nc2ccccc2c1=O)c1ccc(Cl)c([N+](=O)[O-])c1,9*,-12.4,i,i,i
O=C(NN1C(=O)/C(=C/c2ccc(O)cc2)SC1=S)c1cccc(O)c1,8*,-11.8,i,-9.14*,i
Cc1cc(Cl)ccc1C(=O)C1CCCN(C(=O)c2cncs2)C1 (configuration not stated),i,-3.7,i,i,i
NCCSc1c(-c2ccc(Cl)cc2)[nH]c2ccccc12,i,-22.0,i,-7.31*,i
O=C(CNc1cccc2ccccc12)N/N=C/c1ccc([N+](=O)[O-])cc1,i,-5.7,i,i,i
O=C(CC(=O)c1ccccc1)CC(O)(C=Cc1ccccc1)c1ccccc1 (configuration not stated),.,.,-9.09*,.,.
COc1ccc2[nH]c(C(=O)N/N=C/c3ccccc3OC)cc2c1,i,-9.8,i,i,i
COc1cc(/C=C(\C#N)C(=O)c2c[nH]c3ccccc23)cc(OC)c1O,7*,-12.7,i,i,i
CC1CC(C)CN(c2ccc(C(=O)OCC(=O)NC3CCCc4ccccc43)cc2[N+](=O)[O-])C1 (configuration not stated),i,-12.6,i,-6.71*,i
CC(=O)Nc1ccc(C(=O)N2CCCC2)cc1,i,-5.6,i,i,i
COc1ccccc1C1CCN(C(=O)c2ccc(C(C)(C)C)cc2)CC1,i,-0.1,i,i,i
COc1ccccc1CNC(=O)COc1ccc(S(=O)(=O)N2CCCC2)cc1,i,-12.3,i,i,i
O=C(NCCN1CCOCC1)c1cc(-c2ccccc2Cl)on1,i,5.1*,i,i,i
SMILES,KCNQ1 inh,hERG rescue,KCNK3 block,KCNK9 block,KCNQ1 act
COc1ccccc1/C=N/NC(=O)c1ccccc1Cl,i,-8.3,i,i,i
CC1Oc2ccccc2C=C1/C=N\NC(=O)c1cccnc1 (configuration not stated),i,-12.8,i,i,i
COc1cccc(NC(=O)COC(=O)C2=NN(c3ccccc3)C(=O)CC2)c1,.,.,i,.,.
CCCn1c(C)cc(C(=O)COC(=O)c2cc(S(=O)(=O)NCC(C)C)c(Cl)cc2Cl)c1C,i,-8.8,i,-6.99*,i
O=C(O)c1cc(-c2c[nH]c3ccccc23)nc2ccc3ccccc3c12,i,0.9,i,i,i
Cc1cc(SCc2cccc(C(F)(F)F)c2)nc(=O)[nH]1,i,-7.0,i,i,i
O=C(CN(c1cccc(Br)c1)S(=O)(=O)c1ccccc1)N/N=C/c1cc([N+](=O)[O-])ccc1O,16*,-19.6,i,i,i
COc1ccc(S(=O)(=O)N2CCN(C)CC2c2ccccc2)cc1OC (configuration not stated),.,.,i,.,.
Cc1cc(C(F)(F)F)n(-c2nc(C(=O)NN)cs2)n1,i,5.0*,i,i,i
CCc1nnc(NC(=O)CSc2nc(-c3ccccc3)cc(-c3ccc(OC)cc3)c2C#N)s1,i,6.4*,i,i,i
CCOC(=O)c1c(C)n(-c2ccc(C)cc2)c2c(C(C(C)=O)C(=O)O)c(Br)c(O)c(O)c12 (configuration not stated),i,-10.2,i,i,i
COc1ccc(-n2c(SCC(=O)N3CCCCC3)nnc2-c2cccnc2)cc1,i,6.4*,i,i,i
O=C(NCc1ccccc1)c1sc(=S)n2c1[nH]c(=O)c1ccccc12,7*,-15.9,i,i,i
CCOc1ccc(NC(=O)CN(C)C(=O)CCN2C(=O)C3CC=CCC3C2=O)cc1OCC (configuration not stated),.,.,i,.,.
Nc1ccccc1SC/C=C/CSc1ccccc1N,i,-4.8,i,i,i
N#Cc1nc(Cc2cccc3ccccc23)oc1N1CCCCC1,6*,-7.8,i,i,i
CCc1ccc(OCC(=O)Nc2ccncc2)c(Br)c1,i,-8.1,i,i,i
O=C(Nc1nc(=S)ss1)c1ccc(Cl)cc1Cl,i,40.9*,i,i,15*
CC(C)(C)NC(=O)C(c1ccc(F)cc1)N(Cc1ccco1)C(=O)CCC(=O)Nc1nccs1 (configuration not stated),i,-3.3,i,i,i
CCc1ccc(NC(=O)C(=O)NNC(=O)c2ccc(OC)cc2)cc1,i,36.1*,i,i,77*
COc1ccc(N2C(=NC(=O)CC3CCCCC3)SC3CS(=O)(=O)CC32)cc1 (configuration not stated),i,-6.6,i,i,i

# Assay outcomes as filed in PubChem BioAssay.
